We go through eight compounds from ChEMBL document CHEMBL1255401, “Penicillin sulfone inhibitors of class D beta-lactamases” (Antimicrob Agents Chemother, 2010).

Assay [1] in a line: Inhibition of Beta-lactamase OXA-1 expressed in Escherichia coli BL21 (DE3) by nitrocefin hydrolysis assay. In short, it runs like this: (§1)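 Competition assay at room temperature in 50 mM sodium phosphate with 20 mM bicarbonate, run in triplicate. Enzyme at 11 nM, reporter substrate 50 μM nitrocefin, inhibitor at 4 μM to 9 mM depending on inhibitor and enzyme. Initial velocities taken immediately after mixing, 1/v plotted against [I] and fitted linearly. Ki obtained as y-intercept divided by slope.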

Assay [2] can be described thus: Inhibition of Beta-lactamase OXA-10 expressed in Escherichia coli BL21 (DE3) by nitrocefin hydrolysis assay. In short, it runs like this:
as §1

The nature of assay [3]: Inhibition of Beta-lactamase OXA-24/40 expressed in Escherichia coli BL21 (DE3) by nitrocefin hydrolysis assay. In short, it runs like this: as §1
The test system of assay [4] is Escherichia coli. The assay is described as follows: Antibacterial activity against Escherichia coli DH10B harboring RGN238 plasmid containing Beta-lactamase OXA-1 at 4 ug/ml in presence of increasing concentrations of piperacillin by broth agar dilution assay. Type of assay: functional. The gist of the method:
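Lysogeny broth agar dilution MIC on E. coli DH10B carrying plasmid RGN238 with blaOXA-1. Piperacillin tested at increasing concentrations with the inhibitor held at a constant 4 μg/ml. Plates inoculated by Steers replicator with 10 μl of a diluted overnight culture containing 10^4 CFU.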
On the technique in general: In agar dilution, organisms are placed on agar that contains the substance at set levels.

Assay [5] can be described thus: Inhibition of Beta-lactamase OXA-14 expressed in Escherichia coli BL21 (DE3) by nitrocefin hydrolysis assay. The gist of the method: as §1
The nature of assay [6]: Inhibition of Beta-lactamase OXA-17 expressed in Escherichia coli BL21 (DE3) by nitrocefin hydrolysis assay. The gist of the method: as §1
A short description of assay [7]: Ratio of Kcat to Km for Beta-lactamase OXA-1 expressed in Escherichia coli BL21 (DE3). In short, it runs like this:
(§2)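 OXA-1 from E. coli BL21(DE3) with pET 12a(+) blaOXA-1, IPTG-induced (0.2 mM), released with lysozyme/EDTA, purified by preparative isoelectric focusing. Continuous spectrophotometric hydrolysis assays of oxacillin, ampicillin, nitrocefin and cephaloridine at room temperature in 50 mM sodium phosphate with 20 mM bicarbonate, run in triplicate. Initial rates versus substrate concentration fitted to give kcat, Km and kcat/Km.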

The nature of assay [8]: Activity of Beta-lactamase OXA-1 expressed in Escherichia coli BL21 (DE3). In short, it runs like this:
as §2

For the compound `C[C@]1(COC(=O)Cc2ccc(O)c(O)c2)[C@H](C(=O)O)N2C(=O)/C(=C/c3ccccn3)[C@H]2S1(=O)=O`, the Ki – broadly, the equilibrium dissociation constant of an inhibitor or competing ligand from its target – in assay [1] is 0.7 µM; in assay [2], 8 µM; in assay [3], 0.65 µM; in assay [5], 1.4 µM; in assay [6], 0.2 µM. Moreover, the minimal inhibitory concentration (MIC) (commonly the lowest concentration found to suppress growth) in assay [4] came to 128 µg/mL.
As for `CC1(C)S[C@@H]2[C@H](NC(=O)[C@H](N)c3ccccc3)C(=O)N2[C@H]1C(=O)O`, the specificity constant (kcat/Km) (usually the second-order rate constant that governs catalysis at low substrate concentration) in assay [7] worked out at 6e+06 M⁻¹ s⁻¹. In addition, in assay [8], the Km (in general, the concentration of substrate that gives half-maximal velocity) was 64 µM and the turnover number (kcat) (usually the maximal rate divided by the concentration of active sites) stood at 357 s⁻¹.
On to `O=C(O)[C@H]1/C(=C/CO)O[C@@H]2CC(=O)N21` [CLAVULANIC ACID], for which the inhibitory constant (Ki) in assay [1] worked out at 195 µM; in assay [2] it was 104 µM; in assay [3], 51 µM; in assay [5] it was 19 µM; in assay [6], 45 µM.
For `O=C(Cc1cccs1)N[C@@H]1C(=O)N2C(C(=O)O)=C(/C=C/c3ccc([N+](=O)[O-])cc3[N+](=O)[O-])CS[C@H]12`, the kcat/Km in assay [7] was 1e+07 M⁻¹ s⁻¹. Moreover, in assay [8], the Michaelis constant (Km) was 9 µM and the kcat was 94 s⁻¹.
With `O=C(Cc1cccs1)N[C@@H]1C(=O)N2C(C(=O)[O-])=C(C[n+]3ccccc3)CS[C@H]12`, in assay [7], the kcat/Km worked out at 210000 M⁻¹ s⁻¹. In addition, in assay [8], the Km was 80 µM and the catalytic constant (kcat) was 16 s⁻¹.
As for `CC(=O)OC[C@@]1(C)[C@H](C(=O)O)N2C(=O)/C(=C/c3ccccn3)[C@H]2S1(=O)=O`, the Ki in assay [1] amounted to 1.4 µM; in assay [2], 17 µM; in assay [3], 2.4 µM; in assay [5], 4 µM; in assay [6], 0.87 µM.
Regarding `Cc1onc(-c2ccccc2)c1C(=O)N[C@@H]1C(=O)N2[C@@H]1SC(C)(C)[C@@H]2C(=O)O`, in assay [7], the catalytic efficiency (kcat/Km) came to 1.9e+07 M⁻¹ s⁻¹. In assay [8], the Km was found to be 31 µM and the kcat is 577 s⁻¹.
Regarding `C[C@]1(Cn2ccnn2)[C@H](C(=O)O)N2C(=O)C[C@H]2S1(=O)=O` [TAZOBACTAM], the inhibition constant (Ki) in assay [1] was 585 µM; in assay [2] it was 170 µM; in assay [3] it was 271 µM; in assay [5] it was 30 µM; in assay [6] it was 40 µM. Moreover, the MIC in assay [4] was determined as 512 µg/mL.
